{"data": "Measured values from different studies", "KIT D816V": "Mast/stem cell growth factor receptor Kit (KIT, Homo sapiens, UniProt P10721, D816V)", "KIT": "Mast/stem cell growth factor receptor Kit (KIT, Homo sapiens, UniProt P10721)", "KIT V559D/V654A": "Mast/stem cell growth factor receptor Kit (KIT, Homo sapiens, UniProt P10721, V559D/V654A)", "KIT A829P": "Mast/stem cell growth factor receptor Kit (KIT, Homo sapiens, UniProt P10721, A829P)", "KIT L576P": "Mast/stem cell growth factor receptor Kit (KIT, Homo sapiens, UniProt P10721, L576P)", "KIT T670I/V559D": "Mast/stem cell growth factor receptor Kit (KIT, Homo sapiens, UniProt P10721, T670I/V559D)", "KIT V559D": "Mast/stem cell growth factor receptor Kit (KIT, Homo sapiens, UniProt P10721, V559D)", "note": "Each line is one published result; the experiments were not run side by side."}
{"target": "KIT D816V", "test": "binding, competition with immobilised ligand", "conditions": "1 µM", "remaining binding": "17%", "SMILES": "O=C(c1ccc(Nc2ncc(Cl)c(-c3ccc(Cl)s3)n2)cc1)N1CCC(N2CCCC2)CC1"}
{"target": "KIT", "test": "binding, competition with immobilised ligand", "conditions": "1 µM", "remaining binding": "95%", "SMILES": "Nc1ncc2c(n1)-c1c([nH]c3ccc(C#CC4CC4)cc13)CCCC2"}
{"target": "KIT V559D/V654A", "test": "binding, competition with immobilised ligand", "conditions": "1 µM", "remaining binding": "24%", "SMILES": "CCN1CCN(Cc2ccc(C(=O)Nc3ccc(C)c(Oc4ccc5c(c4)CC(=O)N5)c3)cc2C(F)(F)F)CC1"}
{"target": "KIT", "test": "cell-free assay, competition with immobilised ligand", "conditions": "1 µM", "remaining binding": "89%", "SMILES": "O=C(NC[C@@H]1[C@H]2CN(C(=O)OCc3cc(C(F)(F)F)cc(C(F)(F)F)c3)C[C@@H]12)c1ccc2[nH]nnc2c1"}
{"target": "KIT A829P", "test": "binding, competition with immobilised ligand", "conditions": "1 µM", "remaining binding": "100%", "SMILES": "C=CC(=O)N1CCC(C(=O)NCC(=O)N2CCN(c3nc(-c4cnc(N)nc4C(F)F)nc(N4CCOCC4)n3)CC2)CC1"}
{"target": "KIT L576P", "test": "binding, competition with immobilised ligand", "conditions": "1 µM", "remaining binding": "100%", "SMILES": "COc1cnc(Nc2cccc(S(N)(=O)=O)c2)nc1N1CCN(c2ccccc2)C(=O)C1"}
{"target": "KIT L576P", "test": "cell-free assay, competition with immobilised ligand", "conditions": "1 µM", "remaining binding": "100%", "SMILES": "COc1ccc2cc(OCC3(C(=O)O)CN(C(=O)c4ccc(F)cc4)C3)ccc2c1"}
{"target": "Mast/stem cell growth factor receptor Kit (KIT, Homo sapiens, UniProt P10721, D816H)", "test": "binding", "conditions": "1 µM", "remaining binding": "100%", "SMILES": "N[C@@H]1CCN(c2nccc(-c3cnn4ncccc34)n2)C1"}
{"target": "KIT L576P", "test": "binding, competition with immobilised ligand", "conditions": "0.1 µM", "remaining binding": "17%", "SMILES": "C[C@@H](c1ccc(-n2cnc3c(N)ncnc32)cc1)N1CCc2nn(C)c(Cc3ccccc3)c2C1=O"}
{"target": "KIT A829P", "test": "binding, competition with immobilised ligand", "conditions": "1 µM", "remaining binding": "7.2%", "SMILES": "Cc1cnc(Nc2ccc(C(=O)N3CCC(N4CCCC4)CC3)cc2)nc1-c1cc2ccccc2s1"}
{"target": "KIT A829P", "test": "binding", "conditions": "1 µM", "remaining binding": "85%", "SMILES": "C[C@@H]1CCN(c2nccc(-c3cnn4ncccc34)n2)C1"}
{"target": "KIT A829P", "test": "cell-free assay, competition with immobilised ligand", "conditions": "1 µM", "remaining binding": "100%", "SMILES": "CC(=O)N1CCC(c2ccc(C(=O)NC(=N)N)cc2C(F)(F)F)CC1"}
{"target": "KIT T670I/V559D", "test": "binding, competition with immobilised ligand", "conditions": "1 µM", "remaining binding": "100%", "SMILES": "CNC(=O)[C@@H]1CC[C@@H](n2c(-c3ccc4cnccc4c3)nc3ccc(C(=O)NCc4cccc(C(N)=O)c4)cc32)C1"}
{"target": "KIT L576P", "test": "binding, competition with immobilised ligand", "conditions": "1 µM", "remaining binding": "2.8%", "SMILES": "O=C(NCCCN1CCOCC1)c1ccc(Nc2ncc(Cl)c(-c3ccc(Cl)s3)n2)cc1"}
{"target": "KIT A829P", "test": "binding, competition with immobilised ligand", "conditions": "1 µM", "remaining binding": "92%", "SMILES": "O=C(Nc1c[nH]nc1C(=O)NC1CCNCC1)c1cc(F)cc(F)c1"}
{"target": "KIT L576P", "test": "binding, competition with immobilised ligand", "conditions": "1 µM", "remaining binding": "8.7%", "SMILES": "O=C(NCCCN1CCOCC1)c1ccc(Nc2nccc(-c3cc4ccccc4s3)n2)cc1"}
{"target": "KIT L576P", "test": "cell-free assay, competition with immobilised ligand", "conditions": "1 µM", "remaining binding": "87%", "SMILES": "Cc1nc(C2CCN(C(=O)c3ccc(OC(F)(F)F)cc3N)CC2)c2ncc(N3CCN(C)CC3)cc2n1"}
{"target": "KIT L576P", "test": "binding", "conditions": "1 µM", "remaining binding": "70%", "SMILES": "c1cnn2ncc(-c3ccnc(N4CCC45COC5)n3)c2c1"}
{"target": "KIT", "test": "cell-free assay, competition with immobilised ligand", "conditions": "1 µM", "remaining binding": "89%", "SMILES": "NS(=O)(=O)c1cc(NC(=O)Cc2ccccc2)ccc1Oc1cccc(Cl)c1"}
{"target": "KIT V559D/V654A", "test": "binding, competition with immobilised ligand", "conditions": "1 µM", "remaining binding": "90%", "SMILES": "O=C(NCC1CCOCC1)c1n[nH]cc1NC(=O)c1c(F)cccc1F"}
{"target": "Mast/stem cell growth factor receptor Kit, autoinhibited (KIT, Homo sapiens, UniProt P10721)", "test": "binding, competition with immobilised ligand", "conditions": "10 µM", "remaining binding": "43%", "SMILES": "c1cncc(-c2cccc(Nc3nccc(NC4CCCCC4)n3)c2)c1"}
{"target": "KIT D816V", "test": "binding, competition with immobilised ligand", "conditions": "1 µM", "remaining binding": "92%", "SMILES": "COc1cnc(Nc2cccc(S(N)(=O)=O)c2)nc1N1CCN(c2ccccc2)CC1"}
{"target": "KIT A829P", "test": "binding", "conditions": "1 µM", "remaining binding": "85%", "SMILES": "COc1ccnn2ncc(-c3ccnc(N(C)C)n3)c12"}
{"target": "KIT V559D", "test": "binding, competition with immobilised ligand", "conditions": "1 µM", "remaining binding": "6.6%", "SMILES": "O=C(c1ccc(Nc2ncc(Cl)c(-c3cc4ccccc4s3)n2)cc1)N1CCC(N2CCCC2)CC1"}
{"target": "KIT", "test": "binding", "conditions": "1 µM", "remaining binding": "100%", "SMILES": "Cc1cnn2ncc(-c3ccnc(N(C)C)n3)c2c1"}
{"target": "KIT T670I/V559D", "test": "binding, competition with immobilised ligand", "conditions": "1 µM", "remaining binding": "24%", "SMILES": "O=C(c1ccc(Nc2nccc(-c3cc4ccccc4s3)n2)cc1)N1CCC(N2CCCC2)CC1"}
{"target": "KIT V559D", "test": "cell-free assay, competition with immobilised ligand", "conditions": "1 µM", "remaining binding": "100%", "SMILES": "FC(F)(F)c1ccc2c(c1)nc(-c1cccnc1)n2C1CC1"}
{"target": "KIT", "test": "cell-free assay, competition with immobilised ligand", "conditions": "5 µM", "remaining binding": "92%", "SMILES": "COc1ncc2cc3ccccc3nc2c1C#N"}
{"target": "KIT T670I/V559D", "test": "cell-free assay, competition with immobilised ligand", "conditions": "1 µM", "remaining binding": "100%", "SMILES": "CN([C@@H]1CCc2c(CC(=O)O)c3ccccc3n2C1)S(=O)(=O)c1ccc(F)cc1"}
{"target": "KIT T670I/V559D", "test": "binding", "conditions": "1 µM", "remaining binding": "100%", "SMILES": "CN(C)c1ncc(F)c(-c2cnn3ncccc23)n1"}
{"target": "KIT L576P", "test": "cell-free assay, competition with immobilised ligand", "conditions": "0.1 µM", "remaining binding": "86%", "SMILES": "CNC(=O)c1ccc(Nc2ncc(C(F)(F)F)c(NCc3nccnc3N(C)S(C)(=O)=O)n2)cc1"}
{"target": "KIT A829P", "test": "binding", "conditions": "10 µM", "remaining binding": "4.3%", "SMILES": "CN1CCN(c2ccc(Nc3nccc(-c4cccc([N+](=O)[O-])c4)n3)cc2C(F)(F)F)CC1"}
